# Assay results: PubChem BioAssay
# Values without a mark were called inactive. Inconclusive results are not listed. Calls of active or inactive are those of the source.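 Rule for the calls, unless noted: active = inhibition over a set limit, the all-compound mean plus 3 SD, in both replicate runs; inconclusive = over that limit in just one replicate run; inactive = at or under that limit in both runs.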
# Legend:
# [1] = OD615 S. cerevisiae growth inhibition, permissive medium, pilot counter-assay, permissive growth control for S. cerevisiae lifespan shortening project (AID 705;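 active = growth inhibition above 25% in both replicates, a cutoff set 3 SD above the mean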); conditions: OD615, 24 h, at 10 µM, hits give high values
# In short: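 System: engineered DeaD yeast; Medium: permissive raffinose/galactose medium; Compound dosing: 10 µM single dose, 0.25% DMSO; Incubation: 4 h cell pre-growth, 24 h exposure at 30 °C; Technique: OD at 615 nm; Evaluation: growth inhibition from lowered OD615 after 24 h.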
# [2] = Restrictive medium S. cerevisiae growth inhibition, OD615, pilot screen of yeast lifespan reduction project, restrictive growth control (AID 706;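 active = growth inhibition above a set limit, 3 SD over mean compound inhibition, in both replicates, cut at about 43% in these data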;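 note: modified DeaD lifespan yeast strain shifted to restrictive glucose medium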); conditions: OD615, 48 h, at 10 µM, hits give high values
# In short: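 Material: modified S. cerevisiae; buffer or medium: CSMM-D glucose medium; doses: one concentration, 10 µM final, 0.25% DMSO; incubation: 48 h compound exposure at 30 °C; detection: optical density at 615 nm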
# [3] = viability gain of MRP-1-high H69AR cells under doxorubicin, pilot screen, MRP-1 activator project, CellTiter-Glo, duplicate (AID 807;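 active = viability increase at or above a cutoff of the median across tested compounds plus 3 SD, cut at about 8.5% in these data, passing the limit was not always enough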;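 note: compound pretreatment 18-22 h then 72 h combined with doxorubicin; 0% = doxorubicin alone and 100% = vehicle without doxorubicin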); conditions: H69AR viability with doxorubicin, CellTiter-Glo luminescence; at 10 µM; hits give high values
# [4] = growth suppression of beta-catenin knockout HCT116, pilot screen, human colon tumor cells (AID 823;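 active = cell viability at or below a set limit in both duplicate runs, the limit being the all-compound median minus 4 SD, cut at about 23% in these data, passing the limit was not always enough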;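 note: 0% = wells killed by 20 µM Hyamine and 100% = untreated DMSO cell wells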); conditions: CellTiter-Glo, 60 h, at 10 µM, hits give low values
# [5] = growth suppression of PTEN-deleted HCT116, pilot screen, cell-based, HCT116 clonal line, CellTiter-Glo (AID 824;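 active = viability at or below 27.92% in each of two runs, the all-compound median minus 4 SD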;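 note: 0% = 20 µM Hyamine control and 100% = vehicle cell control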); conditions: 60 h, at 10 µM, hits give low values
# [6] = inhibitors of the yeast RAM network, pilot screen, dse1pr::URA3 reporter, 5-FOA selection (AID 869);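 note: 0% = DMSO wells with no growth and 100% = 10 µM 1-NA-PP1 with full growth; RAM network block rescues cells from 5-FOA so hits raise OD615 growth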; conditions: S. cerevisiae dse1pr::URA3 5-FOA growth, OD615, 2 d; at 10 µM; hits give high values; strain carries analog-sensitive mutant Cbk1 kinase
# [7] = RAM signaling pathway blockade in yeast – S. cerevisiae, Pdr1DBD-CYC8 efflux-inhibited sensitized strain, primary screen (AID 1298;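 active = RAM network inhibition above 8.4% in each of two replicates, 3 SD over the compound average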;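 note: 0% = DMSO untreated cells without growth and 100% = 10 µM 1-NA-PP1 full growth; higher means more yeast growth rescued from 5-FOA killing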); conditions: S. cerevisiae cbk1-as DSE1-URA3 strain, 5-FOA growth OD615, 2 d; at 50 µM; hits give high values
Structure (SMILES),growth inhibition [1] [%],growth inhibition [2],viability increase [3] [%],viability [4],viability [5],inhibition [6] [%],RAM network inhibition [7] [%]
CC(=O)CCC(=O)NCCc1ccccc1F,-5.29,9.55%,0.02,94.8%,97.2%,0.02,0.25
N#CCCN1CCN(S(=O)(=O)c2ccc(S(=O)(=O)N3CCCCCC3)cc2)CC1,1.57,-16.9%,-2.09,97.4%,94.3%,0.525,11.9
CSc1cc(/C=N/O)c(SC)s1,-6.62,1.13%,-3.3,97.3%,95.9%,0.395,-1.95
CCn1c(N2CCC(C)CC2)nc2c1c(=O)n(C)c(=O)n2C,-10.5,1.69%,-0.88,92.9%,85%,1.12,0.06
COCCNC(=O)COc1ccccc1Cl,-8.43,0.04%,-1.02,95.4%,93.8%,0.815,1.81
Cn1c(=O)n(C)c2cc(CN3C(=O)OC(C)(C)C3(C)O)ccc21 (centres undefined),2.22,0.365%,-1.11,105%,95.2%,0.09,4.45
CC1Cc2nc(SCC(=O)N3CCCC3)n(C)c(=O)c2S1 (centres undefined),-3.58,-13.8%,-3.27,98.2%,87.9%,1.17,5.83
O=C(CSc1ccccn1)c1ccc(F)cc1,10.7,17.6%,-0.02,100%,102%,2.88,1.72
CCOC(=O)c1c(C)c(-c2ccccc2)n(CC(=O)N2CCN(C)CC2)c1C,-19,-24.2%,-2.94,102%,102%,2.83,2.67
CCOCCCNC(=O)C(c1ccc(Cl)cc1)N1CCN(C(=O)c2ccco2)CC1 (centres undefined),-19.4,-17.1%,-2.12,101%,96.2%,2.34,5.86
O=C(NC1CSC/C1=N\O)c1ccccc1 (centres undefined),-9.51,-1.84%,-2.52,103%,101%,1.17,1.84
CC(C)n1c(C(O)c2ccc3c(c2)OCO3)nc2ccccc21 (centres undefined),-1.25,0.5%,0.4,94.8%,90.9%,0.905,2.89
CS/C(=N\S(=O)(=O)c1ccc(N)cc1)NS(=O)(=O)c1cccs1,-0.825,-11.5%,-0.88,103%,102%,0.23,3.11
O=C(Cc1cc(=O)[nH]c(=O)[nH]1)N1CCC(Cc2ccccc2)CC1,0.795,-5.47%,-0.99,96%,94.2%,1.33,3.92
CN(C)c1ccc(C2N(c3ccc(Cl)cc3)C(=O)C3CCCN32)cc1 (centres undefined),-2.63,6.78%,-1.01,98.1%,98.7%,2.37,1.57
CCCCn1c(=O)[nH]c2ccccc21,-4.76,-21.1%,-1.44,106%,104%,1.69,2.05
Cc1ccc2oc(=O)c3cc(C(=O)NCc4ccco4)sc3c2c1,-8.27,-8.27%,-2.9,102%,96.6%,3.86,2.71
O=C(c1ccccc1C(=O)N1CCN(c2ccccc2F)CC1)N1CCN(c2ccccc2F)CC1,-6.81,-15.5%,-0.42,61.6%,68.2%,1.44,11.2
Cc1cc(C)cc(N(CC(=O)N2CCc3ccccc32)S(=O)(=O)c2c(C)noc2C)c1,-11.2,-5.73%,-4.52,90.4%,89.9%,2.83,0.55
CCC(C)NC(=O)CCS(=O)(=O)c1ccc2c(c1)n(C)c(=O)c(=O)n2C (centres undefined),-2.86,4.93%,-0.01,103%,99.1%,3,3.76
CCC(C)NC(=O)C1CCC(=O)N(c2ccc3c(c2)OCO3)C1c1ccc(OC)cc1 (centres undefined),0.49,-0.06%,-1.78,103%,100%,1.02,4.2
COc1ccc(NC(=O)Nc2cccc(OC)c2)cc1,-3.64,-19.4%,-0.65,95.3%,93.4%,1.02,1.14
CCCC(=O)OCCNC(=O)c1cc2ccccc2oc1=O,-4.39,2.19%,-0.74,102%,90.2%,0.64,2.41
CCCCS(=O)(=O)/C=C\C=C/S(=O)(=O)CCCC,14.9,60% (active),-7.95,1.4% (active),1.36% (active),-0.535,-3.06

Structure (SMILES),growth inhibition [1] [%],growth inhibition [2],viability increase [3] [%],viability [4],viability [5],inhibition [6] [%],RAM network inhibition [7] [%]
CC1CCC(n2c(=S)[nH]c3ccccc3c2=O)CC1 (centres undefined),13,23%,-4.34,81.5%,75.4%,0.285,5.25
COc1ccc(-c2nnc(COc3ccc4ccccc4c3)o2)cc1OC,-7.47,-22.7%,-0.12,99.7%,91.6%,1.22,8.07
O=C(O)c1c2c(nc3ccc(S(=O)(=O)N4CCC(C(=O)N5CCCCC5)CC4)cc13)CCCC2,-3.06,-3.51%,0.51,97.3%,92.8%,0.79,1.98
CCOC(=O)C1CCN(C(=O)CS(=O)Cc2nc(-c3ccc(C)cc3)oc2C)CC1 (centres undefined),1.66,22.5%,-3.68,86.3%,84.6%,0.32,7.5
COc1cc(/C=N/n2cnnc2)ccc1OC(=O)c1ccncc1,-13.9,-15.2%,-2.23,92.9%,99.1%,1.43,1.08
CCOc1ccc(C2c3c(oc4cc(C)c(C)cc4c3=O)C(=O)N2CCCN2CCOCC2)cc1 (centres undefined),-1.96,-6.06%,-3.05,94.1%,94.6%,0.615,2.24
COc1ccc(NC(=O)c2cc3c(=O)n(C)c4ccccc4c3n2C)cc1OC,-0.735,-6.07%,-5.17,93.8%,80.9%,2.05,5.74
CCOC(=O)Cn1c(=NC(=O)CSC(C)=O)sc2ccccc21,0,8.74%,-4.54,105%,106%,0.465,4.02
CCC(C)OC(=O)C1=C(C)NC(=O)NC1c1ccc(F)cc1 (centres undefined),-8.18,-18.7%,-2.13,97%,92.7%,1.36,2.77
O=C(CCn1c(=O)oc2ccccc21)Nc1cccc(Cl)c1,-14.4,-11%,0.42,92.8%,96.4%,2.17,2.21
CCOc1ccc(-c2cc(CCCC(=O)NCc3ccco3)no2)cc1,-2.19,-4.02%,-2.79,86.5%,88%,0.22,1.77
CC(=O)c1ccc(NC(=O)C2CCC(C)(C(=O)O)C2(C)C)cc1 (centres undefined),-7.29,-11.9%,-0.27,97.9%,106%,2.73,3.04
OCCOCCNc1ncnc2nc[nH]c12,-8.26,-0.86%,-0.43,106%,101%,1.8,-0.28
O=C(Nc1nnc(-c2ccc(Cl)s2)o1)C1CCCCC1,-14.7,-4.65%,-4.45,68.4%,63.2%,3.44,3.62
CC1(C)Cc2c(C#N)c(N3CCCC3)nc(-c3ccco3)c2CO1,-9.34,-8.21%,-5.07,90.3%,85.7%,1.39,-1.01
Cc1cc(N2CCCc3ccccc32)n2ncnc2n1,-2.53,-1.67%,-1.21,97.9%,105%,0.97,0.93
CC(C)C(=O)N=c1sc2cc(F)cc(F)c2n1C,-9.84,-0.65%,-1.28,94.1%,99%,0.01,0.96
CCc1nnc(NC(=O)CCN2C(=O)CCC2=O)s1,4.12,5.96%,0.69,97.3%,93.6%,0.52,3.17
CCOC(=O)CSc1ccc2nnc(-c3ccccc3)n2n1,-8.02,-9.2%,-0.81,108%,93.5%,1.15,0.11
CCOc1ccc(N2C(=O)c3ccccc3C2O)cc1 (centres undefined),6.33,11.8%,1.68,101%,87.5%,-0.05,2.58
CCCc1nc(SCC(=O)Nc2cc(C)on2)c2c(=O)n(C)c(=O)n(C)c2n1,4.81,4.73%,-1.05,97.1%,93%,3.88,4.78
COCCn1c(=NC(=O)CSC(C)=O)sc2cc(OC)ccc21,-27.6,18.1%,-6.74,88%,83.8%,0.53,0.96
Cn1c(NC(=O)CCc2ccccc2)cc(=O)n(C)c1=O,-8.68,-8.72%,-3.77,102%,96.9%,0.855,-0.05
